Active and inactive are the calls of the source.
What was measured:
[1] = target: BDNF/NT-3 growth factors receptor (Homo sapiens) (UniProt Q16620); assay: Induction of TrkB activation in human SH-SY5Y cells assessed as increase in phosphorylated TrkB level at 10 uM after 4 hrs by Western blot analysis; type: cell-based; settings: filed as activator
N2a [2] = assay: Neuroprotective activity against corticosterone-induced neurotoxicity in mouse N2a cells assessed as increase in cell viability at 10 uM preincubated for 24 hrs followed by corticosterone addition and measured after 24 hrs; type: functional, cell-based; settings: time 48.0 hrs
Procedure, shortened: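 Mouse neuroblastoma N2a cells were pretreated with test compound for 24 hrs. They were then co-treated with the neurotoxin, printed as cortisone, at 400 μM for a further 24 hrs before neuroprotection was assessed. P value thresholds were ≤0.05, <0.01 and 0.001.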

SH-SY5Y [3] = assay: Neuroprotective activity against corticosterone-induced neurotoxicity in human SH-SY5Y cells assessed as induction of BDNF neurotropic response at 10 uM preincubated for 2 hrs followed by corticosterone addition and measured after 4 hrs by ELISA; type: functional, cell-based; settings: time 6.0 hrs
[4] = target: BDNF/NT-3 growth factors receptor (Homo sapiens) (UniProt Q16620); assay: Induction of TrkB activation in human SH-SY5Y cells assessed as increase in Akt phosphorylation at 10 uM after 4 hrs by Western blot analysis; type: cell-based; settings: filed as activator
[5] = target: BDNF/NT-3 growth factors receptor (Homo sapiens) (UniProt Q16620); assay: Induction of TrkB activation in human SH-SY5Y cells assessed as increase in ERK1/2 phosphorylation at 10 uM after 4 hrs by Western blot analysis; type: cell-based; settings: filed as activator
N2a [6] = assay: Neuroprotective activity against corticosterone-induced neurotoxicity in mouse N2a cells assessed as increase in cell viability at 5 nM preincubated for 24 hrs followed by corticosterone addition and measured after 24 hrs; type: functional, cell-based; settings: time 48.0 hrs
SH-SY5Y [7] = assay: Neuroprotective activity against corticosterone-induced neurotoxicity in human SH-SY5Y cells assessed as induction of BDNF neurotropic response at 5 nM preincubated for 2 hrs followed by corticosterone addition and measured after 4 hrs by ELISA; type: functional, cell-based; settings: time 6.0 hrs
[8] = target: BDNF/NT-3 growth factors receptor (Homo sapiens) (UniProt Q16620); assay: Induction of TrkB activation in human SH-SY5Y cells assessed as increase in phosphorylated TrkB level at 5 nM after 4 hrs by Western blot analysis; type: cell-based; settings: filed as activator
[9] = target: BDNF/NT-3 growth factors receptor (Homo sapiens) (UniProt Q16620); assay: Induction of TrkB activation in human SH-SY5Y cells assessed as increase in Akt phosphorylation at 5 nM after 4 hrs by Western blot analysis; type: cell-based; settings: filed as activator
[10] = target: BDNF/NT-3 growth factors receptor (Homo sapiens) (UniProt Q16620); assay: Induction of TrkB activation in human SH-SY5Y cells assessed as increase in ERK1/2 phosphorylation at 5 nM after 4 hrs by Western blot analysis; type: cell-based; settings: filed as activator

Measured: Activity

BDNF/NT-3 growth factors receptor (Homo sapiens), sequence (Q16620 32-822 limits assumed): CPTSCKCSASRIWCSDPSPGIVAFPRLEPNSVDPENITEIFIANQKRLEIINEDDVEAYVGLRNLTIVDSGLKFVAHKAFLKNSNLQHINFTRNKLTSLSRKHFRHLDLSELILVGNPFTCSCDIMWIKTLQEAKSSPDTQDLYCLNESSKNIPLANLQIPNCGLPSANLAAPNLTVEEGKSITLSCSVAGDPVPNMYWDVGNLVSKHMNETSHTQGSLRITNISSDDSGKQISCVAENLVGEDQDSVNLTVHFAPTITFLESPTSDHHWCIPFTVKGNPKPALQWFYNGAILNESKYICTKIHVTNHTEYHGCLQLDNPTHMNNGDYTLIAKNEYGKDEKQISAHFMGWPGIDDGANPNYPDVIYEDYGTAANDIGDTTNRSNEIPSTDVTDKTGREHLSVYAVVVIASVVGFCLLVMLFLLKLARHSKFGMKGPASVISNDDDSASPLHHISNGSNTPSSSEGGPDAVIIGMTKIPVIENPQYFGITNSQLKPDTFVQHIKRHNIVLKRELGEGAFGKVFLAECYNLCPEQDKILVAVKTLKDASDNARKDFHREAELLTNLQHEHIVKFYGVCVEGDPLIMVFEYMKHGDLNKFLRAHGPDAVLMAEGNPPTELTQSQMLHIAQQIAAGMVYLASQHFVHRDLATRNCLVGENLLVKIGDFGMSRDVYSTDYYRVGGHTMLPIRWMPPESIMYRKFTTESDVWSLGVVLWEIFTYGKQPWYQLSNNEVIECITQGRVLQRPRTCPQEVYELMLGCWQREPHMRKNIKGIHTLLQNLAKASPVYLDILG

OCCc1ccc(O)cc1
active: [1] | N2a [2] | SH-SY5Y [3] | [4] | [5]

O=c1cc(-c2ccccc2)oc2c(O)c(O)ccc12
active: N2a [6] | SH-SY5Y [7] | [8] | [9] | [10]

OCCc1c[nH]c2ccccc12
active: [1] | N2a [2] | SH-SY5Y [3] | [4] | [5]
